Two molecules from ChEMBL document CHEMBL3414437, “Synthesis of CDDO-amino acid-nitric oxide donor trihybrids as potential antitumor agents against both drug-sensitive and drug-resistant colon cancer” (J Med Chem, 2015) can be followed below.

Data set [1] deals with Mus musculus. Briefly: Toxicity in nude BALB/c mouse xenografted with FU-resistant human HCT8 cells assessed as abnormal color changes in liver at 59.4 umol/kg administered as via oral gavage daily for 21 days. The data set is classed as organism-based, HCT-8. The following applies: in vivo, 504 h. The gist of the method: (§1)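 Male BALB/c nude mice aged 6-8 weeks, implanted s.c. in the right flank with HCT-8/5-FU cells (2 × 10^6). Once tumors reached 180-200 mm3 (days 9-11), randomized to daily gavage for 21 days in cremophor-EL/DMSO/PBS (1:1:8), 0.2 mL. At the end, liver, kidney, lung and heart checked for size, colour and weight. n = 8 per group.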

In data set [2] the test system is Mus musculus. As to the kind of experiment: Toxicity in nude BALB/c mouse xenografted with FU-resistant human HCT8 cells assessed as abnormal size changes in liver at 59.4 umol/kg administered as via oral gavage daily for 21 days. Format: organism-based, HCT-8. The following applies: in vivo, 504 h. The gist of the method:
as §1
On the technique in general: A xenograft is tissue or cells of one species grown in another, often human tumour cells in immunodeficient mice.

The nature of data set [3]: Antitumor activity against FU-resistant human HCT8 cells xenografted in nude BALB/c mouse assessed as reduction in tumor weight at 59.4 umol/kg administered as via oral gavage daily for 21 days. The data set is classed as functional. The note with it: HCT-8, po, 504 h. The gist of the method: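 Male BALB/c nude mice, 6–8 weeks old, inoculated s.c. in the right flank with HCT-8/5-FU cells (2 × 10^6). Once tumors reached 180–200 mm3 (days 9–11), mice were randomized (n = 8) to daily oral gavage for 21 days in cremophor-EL/DMSO/PBS (1:1:8). Tumor volume = W2(L/2), caliper-measured every other day, blinded; tumors weighed at end.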

Data set [4] has as its system HCT-8. As to the kind of experiment: Inhibition of ERK protein phosphorylation in human HCT8 cells at 1 uM incubated for 24 hrs by Western blotting method. The data set is classed as cell-based. The gist of the method:
(§2)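 Cells (1 x 10^6) grown 24 h in 6 cm dishes, then exposed in duplicate for 24 h to 0.25, 0.5 or 1 µM compound, with or without PTIO. Lysates (20 µg/lane) were run on 7.5% SDS-PAGE, blotted to PVDF and blocked in 5% milk. HRP secondaries with ECL detection; bands quantified by densitometry against β-actin or GAPDH. Three separate experiments, mean ± SD.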

Data set [5] deals with HCT-8. Briefly: (§3) Antiproliferative activity against 5-FU resistant human HCT8 cells assessed as inhibition of cell proliferation at 1 uM after 72 hrs by MTT assay. Format: functional. Put shortly:
(§4)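 Cells grown in DMEM with 10% FBS and exposed to compound at 1 µM for 72 h. Proliferation measured by MTT at 570 nm and expressed as % inhibition versus untreated cells. Mean ± SD of three independent experiments.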

In data set [6] the test system is HCT-8. Briefly: Inhibition of HIF-1alpha protein expression in human HCT8 cells at 1 uM incubated for 24 hrs by Western blotting method. The data set is classed as functional, cell-based. The gist of the method: as §2
For orientation: In western blotting, separated proteins are transferred to a membrane and probed.

Data set [7] has as its target RAC-alpha serine/threonine-protein kinase (Homo sapiens) (UniProt P31749). As to the kind of experiment: Inhibition of AKT protein phosphorylation in FU-resistant human HCT8 cells at 1 uM incubated for 24 hrs by Western blotting method. Format: cell-based. The note with it: HCT-8. Put shortly: as §2
Data set [8] concerns Mus musculus. As to the kind of experiment: Toxicity in nude BALB/c mouse xenografted with FU-resistant human HCT8 cells assessed as abnormal weight changes in kidney at 59.4 umol/kg administered as via oral gavage daily for 21 days. Format: organism-based, HCT-8. The following applies: in vivo, 504 h. The gist of the method: as §1
In data set [9] the test system is Mus musculus. Briefly: Toxicity in nude BALB/c mouse xenografted with FU-resistant human HCT8 cells assessed as abnormal color changes in lung at 59.4 umol/kg administered as via oral gavage daily for 21 days. The following applies: in vivo, 504 h. Format: organism-based, HCT-8. Put shortly:
as §1

The subject of data set [10] is HCT-8. As to the kind of experiment: Inhibition of BCRP protein expression in FU-resistant human HCT8 cells at 1 uM incubated for 24 hrs by Western blotting method. The data set is classed as functional, cell-based. The gist of the method:
as §2

Data set [11] deals with HCT-8. As to the kind of experiment: Antiproliferative activity against 5-FU resistant human HCT8 cells assessed as inhibition of cell proliferation at 0.125 to 0.5 uM incubated for 72 hrs after 24 hrs of pre-treatment with 0.75 uM and 1 .5 uM pepT1 substrate Gly-Sar by MTT assay. The data set is classed as functional, cell-based. The gist of the method:
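Cells pretreated with or without Gly-Sar (0.75 or 1.5 µM) for 24 h, then given a range of compound concentrations for 72 h. Proliferation inhibition measured by MTT.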
Background: Tetrazolium assays rely on reduction of a dye to a coloured formazan, in cell work by metabolically active cells.

Data set [12] has as its system HCT-8. Briefly: Inhibition of ERK protein phosphorylation in FU-resistant human HCT8 cells at 0.25 to 1 uM incubated for 24 hrs by Western blotting method. Format: cell-based. Put shortly: as §2
Data set [13] relates to HCT-8. Briefly: Induction of apoptosis in human HCT8 cells incubated for 24 hrs by FITC-Annexin-V and propidium iodide staining based flow cytometry. The data set is classed as functional, cell-based.
Data set [14] deals with HCT-8. Briefly: Inhibition of P-gp protein expression in FU-resistant human HCT8 cells at 1 uM in presence of NO scavenger carboxy-PTIO incubated for 24 hrs by Western blotting method. Format: functional, cell-based. The gist of the method:
as §2

In data set [15] the test system is Mus musculus. As to the kind of experiment: Toxicity in male ICR mouse assessed as body weight level at 2.38 x 10^3 umol/kg administered as single dose via oral gavage measured on day 14 post treatment (reference value: 19.5 +/- 0.85 g). Format: organism-based. The following applies: in vivo.
Data set [16] is described as follows: as §3. The data set is classed as functional. The following applies: HCT-8, 72 h, read-out: GI. The gist of the method:
as §4

Data set [17] relates to Mus musculus. As to the kind of experiment: Toxicity in nude BALB/c mouse xenografted with FU-resistant human HCT8 cells assessed as abnormal size changes in heart at 17.8 to 35.7 umol/kg administered as via oral gavage daily for 21 days. The data set is classed as organism-based, HCT-8. The following applies: in vivo, 504 h. The gist of the method:
as §1

The test system of data set [18] is Mus musculus. Briefly: Toxicity in nude BALB/c mouse xenografted with FU-resistant human HCT8 cells assessed as body weight level at 17.8 umol/kg administered as via oral gavage daily for 21 days (reference value: 22.3 +/- 1.9 g). The data set is classed as organism-based, HCT-8. The following applies: in vivo, 504 h. Put shortly: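 Male BALB/c nude mice, 6-8 weeks old, inoculated s.c. in right flank with HCT-8/5-FU cells (2 × 10^6/mouse). Once tumors reached 180-200 mm3 (9-11 days post-implantation), mice were randomized and dosed by gavage daily for 21 consecutive days in cremophor-EL/DMSO/PBS (1:1:8) (vehicle alone 0.2 mL). Body weights recorded on day 1 and day 21. Organ size, color and weights were inspected for liver, kidney, lung and heart. n = 8 per group; mean ± SD.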

Data set [19] deals with HCT-8. As to the kind of experiment: Inhibition of BCRP protein expression in FU-resistant human HCT8 cells at 1 uM in presence of NO scavenger carboxy-PTIO incubated for 24 hrs by Western blotting method. Format: functional, cell-based. The gist of the method: as §2
Data set [20] concerns Mus musculus. As to the kind of experiment: Toxicity in nude BALB/c mouse xenografted with FU-resistant human HCT8 cells assessed as abnormal size changes in lung at 17.8 to 35.7 umol/kg administered as via oral gavage daily for 21 days. Format: organism-based, HCT-8. The note with it: in vivo, 504 h. Put shortly: as §1
The nature of data set [21]: Toxicity in female ICR mouse assessed as mouse mortality at 2.38 x 10^3 umol/kg administered as single dose via oral gavage measured up to 14 days post treatment. The data set is classed as organism-based. The note with it: in vivo. The gist of the method: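 Female or male adult ICR mice, 10 per sex group, were randomised and given a single oral gavage dose of 2,000 mg/kg in cremophor-EL/DMSO/PBS (1:1:8). Total mortality was recorded over days 1–14, and body weight on days 0, 7 and 14 as mean ± SD.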

Data set [22] concerns Mus musculus. As to the kind of experiment: Toxicity in nude BALB/c mouse xenografted with FU-resistant human HCT8 cells assessed as abnormal color changes in heart at 17.8 to 35.7 umol/kg administered as via oral gavage daily for 21 days. The data set is classed as organism-based, HCT-8. The following applies: in vivo, 504 h. The gist of the method:
as §1

The test system of data set [23] is HCT-8. As to the kind of experiment: Inhibition of HIF-1alpha protein expression in human HCT8 cells at 0.25 to 1 uM incubated for 24 hrs by Western blotting method. Format: functional, cell-based. The gist of the method:
as §2

The subject of data set [24] is Mus musculus. As to the kind of experiment: Toxicity in male ICR mouse assessed as body weight level at 2.38 x 10^3 umol/kg administered as single dose via oral gavage measured on day 7 post treatment (reference value: 19.8 +/- 0.92 g). The following applies: in vivo. Format: organism-based.

The source made the active and inactive calls. The rule behind the calls is not given here.

Chain of RAC-alpha serine/threonine-protein kinase (Homo sapiens) (P31749 whole entry): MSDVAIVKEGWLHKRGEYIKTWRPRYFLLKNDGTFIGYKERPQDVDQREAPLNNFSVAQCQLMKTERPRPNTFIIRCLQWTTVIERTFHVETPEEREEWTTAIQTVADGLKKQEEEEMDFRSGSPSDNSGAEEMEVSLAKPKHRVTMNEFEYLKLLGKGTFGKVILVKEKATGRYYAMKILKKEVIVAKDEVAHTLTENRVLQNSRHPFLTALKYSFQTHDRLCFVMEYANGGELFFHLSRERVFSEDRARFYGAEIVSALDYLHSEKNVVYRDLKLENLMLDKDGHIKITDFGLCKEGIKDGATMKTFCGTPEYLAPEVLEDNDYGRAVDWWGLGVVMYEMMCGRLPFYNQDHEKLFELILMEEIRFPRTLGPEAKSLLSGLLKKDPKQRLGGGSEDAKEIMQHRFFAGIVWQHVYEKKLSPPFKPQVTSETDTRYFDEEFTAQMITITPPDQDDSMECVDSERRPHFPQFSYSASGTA

Take `COC(=O)[C@]12CCC(C)(C)C[C@H]1[C@H]1C(=O)C=C3[C@@]4(C)C=C(C#N)C(=O)C(C)(C)[C@@H]4CC[C@@]3(C)[C@]1(C)CC2` [BARDOXOLONE METHYL]: the Activity result in data set [1], in data set [2], in data set [8] and in data set [9] was “Non-toxic” throughout. The inhibition in vivo at 59.4 µmol/kg in data set [3] worked out at 58.4%. In addition, the inhibition result in [4], in data set [6] and in data set [7] was “Active” throughout. Besides, in data set [5], the “growth inhibition (GI)” value is “Active”. For the same molecule, the inhibition entry in [10] was “inactive”.
`CC1(C)CC[C@]2(C(=O)NCC(=O)OCC#CCOc3no[n+]([O-])c3S(=O)(=O)c3ccccc3)CC[C@]3(C)[C@H](C(=O)C=C4[C@@]5(C)C=C(C#N)C(=O)C(C)(C)[C@@H]5CC[C@]43C)[C@@H]2C1`: the inhibition result in data set [11], in data set [14] and in [19] was “inactive” in each case. Moreover, the inhibition result in data set [12] and in data set [23] was “Dose-dependent effect” in each case. Besides, the Activity entry in [13] was “Dose-dependent effect”; in data set [15], 31.9 g; in [17], “Non-toxic”; in data set [18], 17.5 g; in [20], “Non-toxic”; in data set [22], “Non-toxic”. Besides, the Activity in data set [24] was determined as 26.7 g. In data set [16], the inhibition of growth at 1 µM is > 90%. The mortality at 336 h in data set [21] was found to be 0%.

The inhibition in vivo is the change of the read-out against control, counted positive when it falls. For orientation: mortality means the percentage killed.
